Test results taken from ChEMBL document CHEMBL1123846, “Chemical differentiating agents. Differentiation of HL-60 cells by hexamethylenebis[acetamide] analogues” (1987).

Experiments:
[1] = system: HL-60; test: Percent of viability for HL-60 cells was determined by dividing number of viable differentiated cells by total number of viable cells, at concentration of 38 mM; format: functional, Homo sapiens
Method in brief: (§1)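 HL-60 cultures were seeded at 2×10^5/mL with agent added from ethanol or Me2SO, final Me2SO up to 77 mM, and harvested on day 4. Total cells were counted on a Coulter counter, and the viable fraction of total cells was determined by trypan blue exclusion.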

[2] = system: HL-60; test: Differentiation studies was conducted with the HL-60 human myeloid leukemia cell line and Total cells were counted with a Coulter counter, at a concentration of 64 mM; format: functional
Method in brief: (§2)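 HL-60 cells seeded at 2×10^5/mL with test agent added from ethanol or Me2SO stock; final Me2SO no more than 77 mM. Total cells counted on a Coulter counter on day 4.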

[3] = system: HL-60; test: Percent of viability for HL-60 cells was determined by dividing number of viable differentiated cells by total number of viable cells, at concentration of 77 mM; format: functional, Homo sapiens; method in brief: as §1
[4] = system: HL-60; test: Percent of viability for HL-60 cells was determined by dividing number of viable differentiated cells by total number of viable cells, at concentration of 64 mM; format: functional, Homo sapiens; method in brief: as §1
[5] = system: HL-60; test: Percent of differentiated HL-60 cells was determined by dividing number of viable differentiated cells by total number of viable cells, at a concentration of 38 mM; format: functional, Homo sapiens
Method in brief: (§3)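 HL-60 cells started at 2×10^5/mL and counted on day 4. Test agents were added from ethanol or Me2SO, with final Me2SO at most 77 mM. Differentiation was scored by formazan production, which requires superoxide from living cells. % D is the number of viable differentiated cells divided by the total number of viable cells.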

[6] = system: HL-60; test: Differentiation studies was conducted with the HL-60 human myeloid leukemia cell line and total cells were counted with a Coulter counter, at a concentration of 38 mM; format: functional; method in brief: as §2
[7] = system: HL-60; test: Percent of differentiated HL-60 cells was determined by dividing number of viable differentiated cells by total number of viable cells, at a concentration of 64 mM; format: functional, Homo sapiens; method in brief: as §3
[8] = system: HL-60; test: Percent of differentiated HL-60 cells was determined by dividing number of viable differentiated cells by total number of viable cells, at a concentration of 77 mM; format: functional, Homo sapiens; method in brief: as §3
[9] = system: HL-60; test: Differentiation studies was conducted with the HL-60 human myeloid leukemia cell line and Total cells were counted with a Coulter counter, at a concentration of 77 mM; format: functional; method in brief: as §2
[10] = system: HL-60; test: Differentiation studies was conducted with the HL-60 human myeloid leukemia cell line and Total cells were counted with a Coulter counter, at a concentration of 3.0 mM; format: functional; method in brief: as §2
[11] = system: HL-60; test: Percent of viability for HL-60 cells was determined by dividing number of viable differentiated cells by total number of viable cells, at concentration of 3.0 mM; format: functional, Homo sapiens; method in brief: as §1
[12] = system: HL-60; test: Percent of differentiated HL-60 cells was determined by dividing number of viable differentiated cells by total number of viable cells, at a concentration of 3.0 mM; format: functional, Homo sapiens; method in brief: as §3
[13] = system: HL-60; test: Percent of viability for HL-60 cells was determined by dividing number of viable differentiated cells by total number of viable cells, at concentration of 4.0 mM; format: functional, Homo sapiens; method in brief: as §1
[14] = system: HL-60; test: Percent of differentiated HL-60 cells was determined by dividing number of viable differentiated cells by total number of viable cells, at a concentration of 4.0 mM; format: functional, Homo sapiens; method in brief: as §3
[15] = system: HL-60; test: Differentiation studies was conducted with the HL-60 human myeloid leukemia cell line and Total cells were counted with a Coulter counter, at a concentration of 4.0 mM; format: functional; method in brief: as §2
[16] = system: HL-60; test: Percent of differentiated HL-60 cells was determined by dividing number of viable differentiated cells by total number of viable cells, at a concentration of 2.0 mM; format: functional, Homo sapiens; method in brief: as §3
[17] = system: HL-60; test: Percent of differentiated HL-60 cells was determined by dividing number of viable differentiated cells by total number of viable cells, at a concentration of 2.5 mM; format: functional, Homo sapiens; method in brief: as §3
[18] = system: HL-60; test: Percent of viability for HL-60 cells was determined by dividing number of viable differentiated cells by total number of viable cells, at concentration of 1.0 mM; format: functional, Homo sapiens; method in brief: as §1
[19] = system: HL-60; test: Differentiation studies was conducted with the HL-60 human myeloid leukemia cell line and total cells were counted with a Coulter counter, at a concentration of 2.0 mM; format: functional; method in brief: as §2
[20] = system: HL-60; test: Percent of differentiated HL-60 cells was determined by dividing number of viable differentiated cells by total number of viable cells, at a concentration of 1.0 mM; format: functional, Homo sapiens; method in brief: as §3
[21] = system: HL-60; test: Differentiation studies was conducted with the HL-60 human myeloid leukemia cell line and total cells were counted with a Coulter counter, at a concentration of 1.0 mM; format: functional; method in brief: as §2
[22] = system: HL-60; test: Percent of viability for HL-60 cells was determined by dividing number of viable differentiated cells by total number of viable cells, at concentration of 2.5 mM; format: functional, Homo sapiens; method in brief: as §1
[23] = system: HL-60; test: Percent of viability for HL-60 cells was determined by dividing number of viable differentiated cells by total number of viable cells, at concentration of 2.0 mM; format: functional, Homo sapiens; method in brief: as §1
[24] = system: HL-60; test: Differentiation studies was conducted with the HL-60 human myeloid leukemia cell line and Total cells were counted with a Coulter counter, at a concentration of 2.5 mM; format: functional; method in brief: as §2
[25] = system: HL-60; test: Percent of differentiated in HL-60 cells was determined by dividing number of viable differentiated cells by total number of viable cells, at a concentration of 2.5 mM; format: functional, Homo sapiens; method in brief: as §3
[26] = system: HL-60; test: Percent of differentiated in HL-60 cells was determined by dividing number of viable differentiated cells by total number of viable cells, at a concentration of 3.0 mM; format: functional, Homo sapiens; method in brief: as §3
[27] = system: HL-60; test: Percent of differentiated in HL-60 cells was determined by dividing number of viable differentiated cells by total number of viable cells, at a concentration of 2.0 mM; format: functional, Homo sapiens; method in brief: as §3
[28] = system: HL-60; test: Percent of differentiated in HL-60 cells was determined by dividing number of viable differentiated cells by total number of viable cells, at a concentration of 1.0 mM; format: functional, Homo sapiens; method in brief: as §3

SMILES	Total cells [10]	V [11]	D [12]	V [18]	Total cells [19]	Total cells [21]	V [22]	V [23]	Total cells [24]	other results
C[S+](C)[O-] [DIMETHYL SULFOXIDE]	–	–	–	–	–	–	–	–	–	V [1]: 97%; Total cells [2]: 980000 cells/mL; V [3]: 94%; V [4]: 96%; D [5]: 6%; Total cells [6]: 970000 cells/mL; D [7]: 9%; D [8]: 6%; Total cells [9]: 930000 cells/mL
CNC(=O)CCCCCNC(C)=O	680000 mL	72%	40%	–	–	–	–	–	–	V [13]: 56%; D [14]: 71%; Total cells [15]: 690000 mL
CC(=O)N(C)CCCCCCN(C)C(C)=O	420000 mL	30%	94%	90%	700000 mL	1.12e+06 mL	32%	57%	510000 mL	D [16]: 74%; D [17]: 93%; D [20]: 10%
O=C1CCCCN1CCCCCCN1CCCCC1=O	370000 mL	25%	–	87%	760000 mL	830000 mL	62%	65%	680000 mL	D [25]: 72%; D [26]: 87%; D [27]: 40%; D [28]: 12%
